Substitutions are numbered along the chain they refer to. “Also recorded” adds a separate entry of the source. Like-named read-outs stand apart in the source and are kept apart here.
Key:
[1] = test system: endogenous Smo in NIH-3T3 cells; experiment: Ciliary recruitment of endogenous Smo in sterol-depleted NIH-3T3 cells; assay type: cell-based; conditions: for Recruitment of endogenous Smo to cilia: agent alone; for Rescue of Smo recruitment to cilia in response to Shh: sterols added back as MCD complexes (100 μM)
Outline: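 Confluent NIH-3T3 cells starved overnight in DMEM, then sterol-depleted with 1.5% MCD for 30 min. Kept in DMEM with 40 μM pravastatin throughout. Sterols added back 1 h as MCD complexes, then overnight with agents or Shh (conditioned medium from 293T cells expressing human Shh aa 1–197). Stained with anti-acetylated tubulin (1:5000) and anti-mSmo (1 μg/mL final); ciliary Smo intensity quantified automatically.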

XSmoG84S ectodomain [2] = target: T1, XSmoG84S ectodomain (Xenopus laevis, UniProt Q98SW5, G84S); conditions: read-out: IC50, competition of BODIPY-cyclopamine binding
T1 sequence (Q98SW5 35-189 G84S): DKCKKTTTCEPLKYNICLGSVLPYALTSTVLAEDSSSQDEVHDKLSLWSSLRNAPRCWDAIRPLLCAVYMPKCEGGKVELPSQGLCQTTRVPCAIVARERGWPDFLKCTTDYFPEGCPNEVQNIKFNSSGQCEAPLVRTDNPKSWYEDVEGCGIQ
Outline: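 Purified E. coli-expressed Xenopus Smo G84S ectodomain incubated with BODIPY-cyclopamine (5 nM) and varying concentrations of unlabeled competitor for 1 h at room temperature. Fluorescence polarization read on a plate reader and converted to anisotropy. Measured in triplicate; IC50 obtained by fitting competition curves.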

mSmoG115S = mSmoG115S (Mus musculus, UniProt P56726, G115S); experiment: Hh pathway activity by qPCR for Gli1 in Smo-null cells rescued with mSmoG115S; assay type: cell-based
XSmo ectodomain [3] = target: T2, XSmo ectodomain (Xenopus laevis, UniProt Q98SW5); assay type: binding
T2 sequence (Q98SW5 35-189): T1 sequence (Q98SW5 35-189 G84S) with S50G

XSmo ectodomain [4] = target: T2, XSmo ectodomain; experiment: Circular dichroism; assay type: binding; conditions: small molecule 25 μM; CD signal at 225 nm; protein alone Tm=62.1°C
[5] = test system: Hh signaling in NIH-3T3 cells; experiment: Synergy with Shh in activating Hh signaling in NIH-3T3 cells; assay type: cell-based, mouse
mSmoE164L = mSmoE164L (Mus musculus, UniProt P56726, E164L); experiment: Hh pathway activity by qPCR for Gli1 in Smo-null cells rescued with mSmoE164L; assay type: cell-based
mSmoG115S/E164L = mSmoG115S/E164L (Mus musculus, UniProt P56726, E164L/G115S); assay type: cell-based
mSmoG115F = mSmoG115F (Mus musculus, UniProt P56726, G115F); experiment: Hh pathway activity by qPCR for Gli1 in Smo-null cells rescued with mSmoG115F; assay type: cell-based
mSmoD99A = mSmoD99A (Mus musculus, UniProt P56726, D99A); experiment: Hh pathway activity by qPCR for Gli1 in Smo-null cells rescued with mSmoD99A; assay type: cell-based
mSmoD477G/E522K = mSmoD477G/E522K (Mus musculus, UniProt P56726, D477G/E522K); experiment: BODIPY-cyclopamine binding to mCherry-tagged mSmoD477G/E522K in 293T cells; conditions: 50 nM
Outline: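 mCherry-tagged mutant mSmo transiently expressed in 293T cells. Cells washed into serum-free OptiMEM, then incubated 1 h with BODIPY-cyclopamine, with or without SANT1 competitor (10 μM). Fixed in 3.6% formaldehyde/PBS for 30 min at room temperature and washed with TBST. BODIPY and mCherry signals imaged by epifluorescence microscopy.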

XSmo ectodomain [6] = target: T2, XSmo ectodomain; experiment: Fluorescence polarization binding of BODIPY probes to purified XSmo ectodomain; conditions: XSmo ectodomain (amino acids 35–189), probe 5 nM
Outline: (§1)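 Xenopus Smo CRD (aa 35–154) or ectodomain (aa 35–189; wild type or G84S) expressed in E. coli as thioredoxin-His6 fusions. Purified by Ni-NTA, glutathione redox refolding and size exclusion. Increasing protein amounts mixed with BODIPY FL probes (5 nM) in 20 mM HEPES pH 7.5, 100 mM NaCl, 1 h at room temperature. FP converted to anisotropy; triplicate; Kd from curve fitting.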

XSmoG84S ectodomain [7] = target: T1, XSmoG84S ectodomain; assay type: binding
Outline: as §1

XSmoCRD = target: T3, XSmoCRD (Xenopus laevis, UniProt Q98SW5); experiment: Fluorescence polarization binding of BODIPY probes to purified XSmoCRD; conditions: XSmoCRD (amino acids 35–154), probe 5 nM
T3 sequence (Q98SW5 35-154): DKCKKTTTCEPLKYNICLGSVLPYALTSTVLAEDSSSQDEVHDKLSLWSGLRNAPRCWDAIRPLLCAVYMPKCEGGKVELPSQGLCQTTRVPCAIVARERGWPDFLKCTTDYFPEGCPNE
Outline: as §1

mSmo = mSmo (Mus musculus, UniProt P56726); experiment: Ciliary localization of mSmo in rescued Smo-null cells; assay type: cell-based; conditions: with or without sterol depletion
Outline: (§2)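 Smo-null cells rescued with the mSmo construct, grown on glass coverslips. Confluent cultures starved overnight in DMEM, then sterol-depleted with 1.5% MCD in DMEM for 30 min. Later incubations with agents in DMEM plus 40 μM pravastatin. Immunofluorescence used anti-acetylated tubulin as cilia marker; ciliary Smo intensity quantified by automated image analysis, at least 300 cilia per condition.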

wild-type mSmo = wild-type mSmo (Mus musculus, UniProt P56726); assay type: cell-based; conditions: for Effect on Hh pathway activity (Gli1 mRNA): mSmo, irrespective of sterol depletion; for Activation of Hh signaling (in words): wild-type mSmo, sterols delivered as MCD complexes
mSmoΔCRD [8] = experiment: Ciliary localization of mSmoΔCRD in rescued Smo-null cells; assay type: cell-based, mouse; conditions: with or without sterol depletion
Outline: as §2

mSmoΔCRD [9] = assay type: cell-based, mouse; conditions: irrespective of sterol depletion

CC(C)CCC[C@@H](C)[C@H]1CC[C@H]2[C@@H]3C(O)C=C4C[C@@H](O)CC[C@]4(C)[C@H]3CC[C@]12C (stereo partly shown) [7-hydroxycholesterol]
Recruitment of endogenous Smo to cilia [1]: inactive

CCCCC[C@@](C)(O)[C@H]1CC[C@H]2[C@@H]3CC=C4C[C@@H](O)CC[C@]4(C)[C@H]3CC[C@@]21C [20(R)-OHC-Pent]
IC50 (XSmoG84S ectodomain [2]): 5.5 µM

CC(C)CCC[C@@](C)(O)[C@H]1CC[C@H]2[C@@H]3CC=C4C[C@@H](O)CC[C@]4(C)[C@H]3CC[C@@]21C [20(R)-OHC]
Activation of Hh signaling (in words) (mSmoG115S): strongly activated

CC(C)CCC[C@](C)(O)[C@H]1CC[C@H]2[C@@H]3CC=C4C[C@@H](O)CC[C@]4(C)[C@H]3CC[C@@]21C [20(S)-OHC, 20(S)-hydroxycholesterol]
IC50 (XSmo ectodomain [3]): 1800 nM | Melting temperature (Tm) of XSmo ectodomain (XSmo ectodomain [4]): 66.5 °C

CCCCCC(C)(O)[C@H]1CC[C@H]2[C@@H]3CC=C4C[C@@H](O)CC[C@]4(C)[C@H]3CC[C@]12C (stereo partly drawn) [20(S)-OHC-Pent]
IC50 (XSmoG84S ectodomain [2]): 44 µM | Synergy with Shh [5]: does not synergize | Activation of Hh signaling (in words) (mSmoE164L): significantly decreases activation | Activation of Hh signaling (in words) (mSmoG115S): reduced | Activation of Hh signaling (in words) (mSmoG115S/E164L): do not respond | Activation of Hh signaling (in words) (mSmoG115F): does not activate | Activation of Hh signaling (in words) (mSmoD99A): do not respond

C[C@H](CCCC(C)(C)F)[C@H]1CC[C@H]2[C@@H]3CC=C4C[C@@H](O)CC[C@]4(C)[C@H]3CC[C@]12C [25F-cholesterol, 25-fluorocholesterol]
Rescue of Smo recruitment to cilia in response to Shh [1]: rescued

CC1=C2CC3C(CC=C4C[C@@H](O)CCC43C)C2CCC12O[C@@H]1CC(C)CN(CCNC(=O)CCCCCNC(=O)CCC3=[N+]4C(=Cc5c(C)cc(C)n5[B-]4(F)F)C=C3)C1C2C (stereo partly shown) [BODIPY-cyclopamine]
Binding to mSmoD477G/E522K in cells (fluorescence microscopy) (mSmoD477G/E522K): does not bind | Kd (XSmo ectodomain [6]): 434 nM | Kd (XSmoG84S ectodomain [7]): 621 nM | Kd (XSmoCRD): 389 nM

C[C@H](CCCC(F)(C(F)(F)F)C(F)(F)F)[C@H]1CC[C@H]2[C@@H]3CC=C4C[C@@H](O)CC[C@]4(C)[C@H]3CC[C@]12C [F7-cholesterol]
Rescue of Smo recruitment to cilia in response to Shh [1]: rescued

CNC1CCC(N(Cc2cccc(-c3ccncc3)c2)C(=O)c2sc3ccccc3c2Cl)CC1 (stereo not shown) [SAG]
Ciliary localization of mSmo (mSmo): accumulate in cilia | Effect on Hh pathway activity (Gli1 mRNA) (wild-type mSmo): activated | Ciliary localization of mSmoΔCRD (mSmoΔCRD [8]): accumulate in cilia | Recruitment of endogenous Smo to cilia [1]: strongly recruit | Effect on Hh pathway activity (Gli1 mRNA) (mSmoΔCRD [9]): activated | Activation of Hh signaling (in words) (mSmoD99A): robust activation

Cc1nn(-c2ccccc2)c(C)c1/C=N/N1CCN(Cc2ccccc2)CC1 [SANT1]
Ciliary localization of mSmo (mSmo): reduced | Effect on Hh pathway activity (Gli1 mRNA) (wild-type mSmo): inhibited | Ciliary localization of mSmoΔCRD (mSmoΔCRD [8]): reduced | Effect on Hh pathway activity (Gli1 mRNA) (mSmoΔCRD [9]): inhibited

CC(C)CCC[C@@H](C)[C@H]1CC[C@H]2[C@@H]3CC[C@H]4C[C@@H](O)CC[C@]4(C)[C@H]3CC[C@]12C [cholestanol]
Binding to XSmo ectodomain (in words) (XSmo ectodomain [3]; competition of BODIPY-cyclopamine): inactive; also recorded: does not bind | Activation of Hh signaling (in words) (wild-type mSmo): inactive | Melting temperature (Tm) of XSmo ectodomain (XSmo ectodomain [4]): 62.9 °C

CC(C)CCC[C@@H](C)[C@H]1CC[C@H]2[C@@H]3CC=C4C[C@@H](O)CC[C@]4(C)[C@H]3CC[C@]12C [cholesterol]
IC50 (XSmo ectodomain [3]): 2400 nM | Synergy with Shh (wild-type mSmo; Smo-null cells rescued with wild type mSmo, sterols 5 μM as MCD complexes): synergizes | Rescue of mSmo activation by Shh after sterol depletion (wild-type mSmo; add-back 100 μM MCD complex): rescues | Activation of Hh signaling (in words) (wild-type mSmo): activate | Activation of Hh signaling (in words) (wild-type mSmo; listed as Cholesterol): activates Hh signaling | Synergy with Shh [5]: synergizes | Rescue of Smo recruitment to cilia in response to Shh [1]: rescued | Activation of Hh signaling (in words) (mSmoG115S): activate | Activation of Hh signaling (in words) (mSmoG115S/E164L): activate | Activation of Hh signaling (in words) (mSmoG115F): responds | Melting temperature (Tm) of XSmo ectodomain (XSmo ectodomain [4]): 65.3 °C | Activation of Hh signaling (in words) (mSmoD99A): defective

CC1=C2C[C@H]3[C@@H](CC=C4C[C@@H](O)CC[C@@]43C)[C@@H]2CC[C@]12O[C@@H]1C[C@H](C)CN[C@H]1[C@H]2C [cyclopamine]
IC50 (XSmo ectodomain [3]): 4500 nM | Melting temperature (Tm) of XSmo ectodomain (XSmo ectodomain [4]): 66.6 °C

BODIPY-20(S)-hydroxycholesterol [BODIPY-20(S)-OHC]
Kd (XSmo ectodomain [6]): 138 nM | Kd (XSmoCRD): 225 nM

BODIPY-22-azacholesterol [BODIPY-22-NHC]
Kd (XSmo ectodomain [6]): 1400 nM | Kd (XSmoCRD): 1360 nM

From PMC5035717 (Cell, 2016)
